Measurements published in ChEMBL document CHEMBL3797170, “A Grand Challenge: Unbiased Phenotypic Function of Metabolites from Jaspis splendens against Parkinson's Disease” (J Nat Prod, 2016).
Active and inactive are the calls of the source. No cut-off for these calls is given here.

How the values were obtained:
ONS [1] = test: Induction of phenotypic perturbation in human ONS cells assessed as increase in LC3b marker at 10 uM after 24 hrs by LC3b staining based assay relative to control; type: functional, cell-based
Outline: (§1)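 hONS patient cells (line C1 200 08 0013; 1350/well, DMEM/F12 plus 10% FBS) were given 10 μM compound in 0.6% DMSO, with DMSO as control, for 24 h at 37 °C. MitoTracker Orange CMTMRos (400 nM, 30 min) was applied live before 4% PFA fixation. Anti-α-tubulin and anti-LC3b immunofluorescence plus DAPI followed. High-content imaging used six images/well, with cell segmentation, and each feature was expressed as log2 ratio versus DMSO.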

ONS [2] = test: Induction of phenotypic perturbation in human ONS cells assessed as decrease in EEA1-associated early endosomes level in at 10 uM after 24 hrs by EEA1 staining based assay relative to control; type: functional, cell-based
Outline: (§2)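 hONS cells from Parkinson's disease patient line C1 200 08 0013, 1350 cells/well in DMEM/F12 with 10% FBS, exposed to 10 μM compound (0.6% DMSO; DMSO alone as control) for 24 h at 37 °C, 5% CO2. Live stain with LysoTracker Red DND-99 (100 nM, 1 h), then PFA fixation, anti-EEA1 immunostaining, DAPI and CellMask. Imaged at 20×, six fields/well, per-cell features given as log2 ratio to DMSO.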

ONS [3] = test: Induction of phenotypic perturbation in human ONS cells assessed as increase in mitochondrial marker at 10 uM after 24 hrs by mitotracker orange staining based assay relative to control; type: functional, cell-based; outline: as §1
[4] = molecular target: Tubulin alpha (Homo sapiens) (UniProt P0DPH7+P68366+Q71U36+P68363+Q9BQE3+Q6PEY2+A6NHL2+Q9NY65); test: Induction of phenotypic perturbation in human ONS cells assessed as increase in apha tubulin marker at 10 uM after 24 hrs by alpha tubulin staining based assay relative to control; type: functional, cell-based; outline: as §1
ONS [5] = test: Induction of phenotypic perturbation in human ONS cells assessed as increase in lysosome marker at 10 uM after 24 hrs by lysotrack red DND-99 staining based assay relative to control; type: functional, cell-based; outline: as §2
ONS [6] = test: Induction of phenotypic perturbation in human ONS cells assessed as decrease in autophagy markers level in at 10 uM after 24 hrs relative to control; type: functional, cell-based
Outline: (§3)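 Patient-derived hONS cells (Parkinson's line C1 200 08 0013), 1350 cells/well in DMEM/F12 + 10% FBS, exposed to 10 μM compound (0.6% DMSO final; DMSO 0.6% as negative control) for 24 h at 37 °C, 5% CO2. Plate 1: MitoTracker Orange 400 nM, fixed, anti-α-tubulin and anti-LC3b. Plate 2: LysoTracker Red 100 nM, anti-EEA1, CellMask. DAPI on all cells.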

[7] = Cytotoxicity against human ONS cells derived from parkinsons disease patients assessed as alteration of nuclear parameters at 10 uM; type: cell-based; outline: as §3
[8] = Cytotoxicity against human ONS cells derived from parkinsons disease patients assessed as alteration of cellular parameters at 10 uM; type: cell-based; outline: as §3
ONS [9] = test: Induction of phenotypic perturbation in human ONS cells assessed as decrease in lysosome marker at 10 uM after 24 hrs by lysotrack red DND-99 staining based assay relative to control; type: functional, cell-based
ONS [10] = test: Induction of phenotypic perturbation in human ONS cells assessed as increase in EEA1-associated early endosomes level in at 10 uM after 24 hrs by EEA1 staining based assay relative to control; type: functional, cell-based

N#Cc1cn([C@@H]2O[C@H](CO)[C@@H](O)[C@H]2O)c2nc[nH]c(=O)c12
Activity (ONS [1]): Active
Activity (ONS [2]): Active
Activity (ONS [3]): Active
Activity [4]: Active
Activity (ONS [5]): Active

Nc1nc2c(ncn2[C@@H]2O[C@H](CO)[C@@H](O)[C@H]2O)c(=O)[nH]1
Activity (ONS [6]): Active
Activity (ONS [2]): Active

CSc1c(CC(=O)O)[n+](C)cn1C
Activity (ONS [1]): Active
Activity (ONS [2]): Active
Activity (ONS [3]): Active
Activity [4]: Active
Activity (ONS [5]): Active

Cc1cn([C@H]2C[C@H](O)[C@@H](CO)O2)c(=O)[nH]c1=O
Activity (ONS [6]): Active
Activity (ONS [2]): Active

C/C(=C\[C@H](C)C[C@H](C)O)C[C@H](C)C(=O)N[C@@H](C)C(=O)N(C)[C@H](Cc1c(Br)[nH]c2ccccc12)C(=O)N[C@H](CC(=O)O)c1ccc(O)cc1 [JASPLAKINOLIDE Z1]
Activity [7]: Toxic
Activity [8]: Toxic
Activity (ONS [1]): Active
Activity (ONS [2]): Active
Activity (ONS [3]): Active
Activity [4]: Active
Activity (ONS [5]): Active

N#Cc1cn([C@@H]2O[C@H](CO)[C@@H](O)[C@H]2O)c2ncnc(N)c12
Activity (ONS [6]): Active
Activity (ONS [2]): Active

CNc1nc2nccnc2c(=O)n1C
Activity (ONS [1]): Active
Activity (ONS [2]): Active
Activity (ONS [3]): Active
Activity [4]: Active
Activity (ONS [5]): Active

N=C(N)c1c[nH]c2cc(Br)ccc12
Activity (ONS [1]): Active
Activity (ONS [2]): Active
Activity (ONS [3]): Active
Activity [4]: Active
Activity (ONS [5]): Active

N#Cc1c[nH]c2ncnc(N)c12
Activity (ONS [2]): Active

C[C@@H]1NC(=O)[C@@H](C)C/C=C/[C@H](C)C[C@H](C)OC(=O)C[C@H](c2ccc(O)cc2)NC(=O)[C@@H](Cc2c(Br)[nH]c3ccccc23)N(C)C1=O
Activity [7]: Toxic
Activity [8]: Toxic

Nc1ncc2ncn([C@@H]3O[C@H](CO)[C@@H](O)[C@H]3O)c2n1
Activity (ONS [6]): Active
Activity (ONS [2]): Active

NC(=O)c1cn([C@@H]2O[C@H](CO)[C@@H](O)[C@H]2O)c2ncnc(N)c12
Activity (ONS [6]): Active
Activity (ONS [2]): Active

COc1cc2c3c(c(=O)oc2cc1O)NCCS3(=O)=O
Activity (ONS [9]): Active
Activity (ONS [10]): Active

NCCc1c[nH]c2cc(Br)ccc12
Activity (ONS [6]): Active
Activity (ONS [2]): Active

C/C1=C\[C@H](C)C[C@H](C)OC(=O)C[C@H](c2ccc(O)cc2)NC(=O)[C@@H](Cc2c(Br)[nH]c3ccccc23)N(C)C(=O)[C@H](C)NC(=O)[C@@H](C)C1 [JASPAMIDE]
Activity [7]: Toxic
Activity [8]: Toxic

NC(=O)c1c[nH]c2ncnc(N)c12
Activity (ONS [2]): Active

O=C(NC(=O)c1c[nH]c2cc(Br)ccc12)c1c[nH]c2cc(Br)ccc12
Activity (ONS [1]): Active
Activity (ONS [2]): Active
Activity (ONS [3]): Active
Activity [4]: Active
Activity (ONS [5]): Active

C/C1=C\[C@H](C)C[C@H](C)OC(=O)C[C@H](c2ccc(O)c(Br)c2)NC(=O)[C@@H](Cc2c(Br)[nH]c3ccccc23)N(C)C(=O)[C@H](C)NC(=O)[C@@H](C)C1 [PIPESTELIDE A]
Activity [7]: Toxic
Activity [8]: Toxic

COC(=O)c1c[nH]c2ncnc(N)c12
Activity (ONS [2]): Active

COC(=O)c1cn([C@@H]2O[C@H](CO)[C@@H](O)[C@H]2O)c2ncnc(N)c12
Activity (ONS [2]): Active

C=C1C[C@H](C)C(=O)N[C@@H](C)C(=O)N(C)[C@H](Cc2c(Br)[nH]c3ccccc23)C(=O)N[C@@H](c2ccc(O)cc2)CC(=O)O[C@@H](C)C[C@@H](C)C1=O [JASPLAKINOLIDE B]
Activity [7]: Toxic
Activity [8]: Toxic

COC(=O)c1c[nH]c2cc(Br)ccc12
Activity (ONS [2]): Active

NC(=O)c1c[nH]c2cc(Br)ccc12
Activity (ONS [1]): Active
Activity (ONS [6]): Active
Activity (ONS [2]): Active
Activity (ONS [3]): Active
Activity [4]: Active
Activity (ONS [5]): Active
